Source: ChEMBL document CHEMBL3751707, “Silicon Incorporated Morpholine Antifungals: Design, Synthesis, and Biological Evaluation” (ACS Med Chem Lett, 2015)
≈ marks a conversion by molar mass, not a printed value.

Assays:
[1] = test system: Candida albicans; assay: Antifungal activity against Candida albicans ATCC 24433 after 24 to 36 hrs by broth microdilution method; assay type: functional, organism-based
Outline: (§1)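 CLSI broth microdilution against yeasts (M27-A3) and filamentous fungi (M38-A2). Read-outs: IC50 (concentration giving 50% growth inhibition), MIC, and MFC (minimum fungicidal concentration), all in μg/mL. Assay done twice in triplicate.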

[2] = test system: Candida albicans; assay: Antifungal activity against Candida albicans ATCC 24433 after 72 hrs by broth microdilution method; assay type: functional; conditions: ATCC 24433, 72 h; outline: as §1
[3] = test system: Candida albicans; assay: Antifungal activity against Candida albicans ATCC 10231 after 24 to 36 hrs by broth microdilution method; assay type: functional, organism-based; outline: as §1
[4] = test system: Candida albicans; assay: Antifungal activity against Candida albicans ATCC 10231 after 72 hrs by broth microdilution method; assay type: functional; conditions: ATCC 10231, 72 h; outline: as §1
[5] = test system: Cryptococcus neoformans; assay: Antifungal activity against Cryptococcus neoformans ATCC 34664 after 24 to 36 hrs by broth microdilution method; assay type: functional, organism-based; outline: as §1
[6] = test system: Cryptococcus neoformans; assay: Antifungal activity against Cryptococcus neoformans ATCC 34664 after 72 hrs by broth microdilution method; assay type: functional; conditions: ATCC 34664, 72 h; outline: as §1
[7] = test system: Nakaseomyces glabratus; assay: Antifungal activity against Candida glabrata NCYC 388 after 24 to 36 hrs by broth microdilution method; assay type: functional, organism-based; outline: as §1
[8] = test system: Nakaseomyces glabratus; assay: Antifungal activity against Candida glabrata NCYC 388 after 72 hrs by broth microdilution method; assay type: functional; conditions: NCYC 388, 72 h; outline: as §1
[9] = test system: Candida tropicalis; assay: Antifungal activity against Candida tropicalis ATCC 750 after 24 to 36 hrs by broth microdilution method; assay type: functional, organism-based; outline: as §1
[10] = test system: Candida tropicalis; assay: Antifungal activity against Candida tropicalis ATCC 750 after 72 hrs by broth microdilution method; assay type: functional; conditions: ATCC 750, 72 h; outline: as §1
[11] = test system: Aspergillus niger; assay: Antifungal activity against Aspergillus niger ATCC 10578 after 48 hrs by broth microdilution method; assay type: functional, organism-based; conditions: ATCC 10578, 48 h; outline: as §1
[12] = test system: Aspergillus niger; assay: Antifungal activity against Aspergillus niger ATCC 10578 after 72 hrs by broth microdilution method; assay type: functional; conditions: ATCC 10578, 72 h; outline: as §1
[13] = Toxicity in human RBC assessed as hemolysis upto 128 ug/ml; assay type: cell-based; conditions: erythrocyte
[14] = Toxicity in human RBC assessed as partial hemolysis at 256 ug/ml; assay type: cell-based; conditions: erythrocyte
[15] = Metabolic stability in mouse liver microsomes after 30 mins by LC-MS/MS analysis; assay type: ADME; conditions: read-out: Stability
Outline: (§2)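 Test compounds were incubated 30 min with liver microsomes (human or mouse, per line), and values are reported as % metabolic stability after 30 min.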

[16] = Metabolic stability in human liver microsomes after 30 mins by LC-MS/MS analysis; assay type: ADME; conditions: read-out: Stability; outline: as §2
[17] = test system: Candida albicans; assay: Effect on sterol profile of Candida albicans ATCC 24433 assessed as ergosta-7,22-dien-3-ol,(3a'22E) level at 0.125 ug/ml for 24 hrs by spectrophotometry; assay type: functional
Outline: (§3)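 C. albicans ATCC 24433 grown with subinhibitory (<MIC) compound concentrations. Cellular sterols extracted. Sterol content read spectrophotometrically by scan at 230–300 nm, and individual intermediates quantified by GC–MS. Values are average % of total sterols from two experiments, with standard error of the mean.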

[18] = test system: Candida albicans; assay: Effect on sterol profile of Candida albicans ATCC 24433 assessed as squalene level at 0.125 ug/ml for 24 hrs by spectrophotometry (reference value: 7.17 +/- 0.35 %); assay type: functional; outline: as §3
[19] = test system: Candida albicans; assay: Effect on sterol profile of Candida albicans ATCC 24433 assessed as cholesta-8,24-dien-3-ol,4-methyl-(3a',4a') level at 0.125 ug/ml for 24 hrs by spectrophotometry (reference value: 7.19 +/- 0.65 %); assay type: functional; outline: as §3
[20] = test system: Candida albicans; assay: Effect on sterol profile of Candida albicans ATCC 24433 assessed as ergosterol level at 0.125 ug/ml for 24 hrs by spectrophotometry (reference value: 73.34 +/- 2.53 %); assay type: functional; outline: as §3
[21] = test system: Candida albicans; assay: Effect on sterol profile of Candida albicans ATCC 24433 assessed as cholesta-5,24-dien-3-ol level at 0.125 ug/ml for 24 hrs by spectrophotometry (reference value: 3.58 +/- 0.52 %); assay type: functional; outline: as §3
[22] = test system: Candida albicans; assay: Effect on sterol profile of Candida albicans ATCC 24433 assessed as lichesterol level at 0.125 ug/ml for 24 hrs by spectrophotometry; assay type: functional; outline: as §3
[23] = test system: Candida albicans; assay: Effect on sterol profile of Candida albicans ATCC 24433 assessed as ergosterol level at 0.125 ug/ml for 24 hrs by spectrophotometry; assay type: functional; conditions: in the assay text read “ergostenol level” for “ergosterol level”; outline: as §3
[24] = test system: Candida albicans; assay: Effect on sterol profile of Candida albicans ATCC 24433 assessed as squalene level at 0.25 ug/ml for 24 hrs by spectrophotometry (reference value: 7.17 +/- 0.35 %); assay type: functional; outline: as §3
[25] = test system: Candida albicans; assay: Effect on sterol profile of Candida albicans ATCC 24433 assessed as ergosterol level at 0.25 ug/ml for 24 hrs by spectrophotometry (reference value: 73.34 +/- 2.53 %); assay type: functional; conditions: in the assay text read “by GC-MS” for “by spectrophotometry”; outline: as §3
[26] = test system: Candida albicans; assay: Effect on sterol profile of Candida albicans ATCC 24433 assessed as cholesta-8,24-dien-3-ol,4-methyl-(3a',4a') level at 0.25 ug/ml for 24 hrs by spectrophotometry (reference value: 7.19 +/- 0.65 %); assay type: functional; conditions: in the assay text read “by GC-MS” for “by spectrophotometry”; outline: as §3
[27] = test system: Candida albicans; assay: Effect on sterol profile of Candida albicans ATCC 24433 assessed as ignosterol level at 0.25 ug/ml for 24 hrs by spectrophotometry; assay type: functional; conditions: in the assay text read “by GC-MS” for “by spectrophotometry”; outline: as §3
[28] = test system: Candida albicans; assay: Effect on sterol profile of Candida albicans ATCC 24433 assessed as lichesterol level at 0.25 ug/ml for 24 hrs by spectrophotometry; assay type: functional; conditions: in the assay text read “by GC-MS” for “by spectrophotometry”; outline: as §3
[29] = test system: Candida albicans; assay: Effect on sterol profile of Candida albicans ATCC 24433 assessed as ergosterol level at 0.25 ug/ml for 24 hrs by spectrophotometry; assay type: functional; conditions: in the assay text read “ergostenol level” for “ergosterol level”; outline: as §3
[30] = test system: Candida albicans; assay: Effect on sterol profile of Candida albicans ATCC 24433 assessed as ergosta-7,22-dien-3-ol,(3a'22E) level at 0.25 ug/ml for 24 hrs by spectrophotometry; assay type: functional; conditions: in the assay text read “by GC-MS” for “by spectrophotometry”; outline: as §3

Structure (SMILES)	IC50 [1] [µg/mL]	MIC [1] [µg/mL]	MFC [2] [µg/mL]	IC50 [3] [µg/mL]	MIC [3] [µg/mL]	MFC [4] [µg/mL]	IC50 [5] [µg/mL]	MIC [5] [µg/mL]	MFC [6] [µg/mL]	IC50 [7] [µg/mL]	MIC [7] [µg/mL]	MFC [8] [µg/mL]	IC50 [9] [µg/mL]	MIC [9] [µg/mL]	MFC [10] [µg/mL]	IC50 [11] [µg/mL]	MIC [11] [µg/mL]	MFC [12] [µg/mL]	Activity [13]	further results
CC(Cc1ccc([Si](C)(C)C)cc1)CN1CCC(O)CC1 (centres undefined)	0.396 (≈ 1.3 µM)	1 (≈ 3.27 µM)	2 (≈ 6.55 µM)	0.19 (≈ 0.622 µM)	0.25 (≈ 0.818 µM)	4 (≈ 13.1 µM)	0.93 (≈ 3.04 µM)	2 (≈ 6.55 µM)	16 (≈ 52.4 µM)	0.196 (≈ 0.641 µM)	0.5 (≈ 1.64 µM)	8 (≈ 26.2 µM)	0.198 (≈ 0.648 µM)	4 (≈ 13.1 µM)	256 (≈ 838 µM)	0.25 (≈ 0.818 µM)	0.5 (≈ 1.64 µM)	256 (≈ 838 µM)	Non-toxic	Activity [14]: Toxic
CC(Cc1ccc([Si](C)(C)C)cc1)CN1CC[Si](C)(C)CC1 (centres undefined)	1.25 (≈ 3.75 µM)	4 (≈ 12 µM)	8 (≈ 24 µM)	0.45 (≈ 1.35 µM)	1 (≈ 3 µM)	4 (≈ 12 µM)	1.98 (≈ 5.93 µM)	8 (≈ 24 µM)	64 (≈ 192 µM)	1.75 (≈ 5.24 µM)	8 (≈ 24 µM)	16 (≈ 48 µM)	44.8 (≈ 134 µM)	64 (≈ 192 µM)	> 256	0.5 (≈ 1.5 µM)	2 (≈ 5.99 µM)	> 256	Non-toxic	remaining at 0.5 h [15]: 17.3%; remaining at 0.5 h [16]: 44.5%
CCC(C)(C)c1ccc(CC(C)CN2C[C@@H](C)O[C@@H](C)C2)cc1 (some centres undefined) [AMOROLFINE]	0.028 (≈ 0.0882 µM)	1 (≈ 3.15 µM)	8 (≈ 25.2 µM)	0.1 (≈ 0.315 µM)	0.25 (≈ 0.787 µM)	32 (≈ 101 µM)	0.031 (≈ 0.0976 µM)	0.125 (≈ 0.394 µM)	64 (≈ 202 µM)	0.038 (≈ 0.12 µM)	0.125 (≈ 0.394 µM)	32 (≈ 101 µM)	0.173 (≈ 0.545 µM)	0.5 (≈ 1.57 µM)	> 256	0.125 (≈ 0.394 µM)	0.5 (≈ 1.57 µM)	> 256	Non-toxic	Activity [17]: 15.28%; Activity [18]: 22.04%; Activity [19]: 12.26%; Activity [20]: 30.16%; Activity [21]: 0.44%; Activity [22]: 8.26%; Activity [23]: 11.56%; Activity [24]: 17.08%; Activity [25]: 6.13%; Activity [26]: 12.03%; Activity [27]: 11.11%; Activity [28]: 32.13%; Activity [29]: 5.71%; Activity [30]: 15.81%
